Active and inactive are the calls of the source. The calls are words filed in the database; no cut-off is given here.
How the values were obtained:
MCF7 [1] = test: Antiproliferative activity against human MCF7 cells; type: functional, cell-based
Outline: (§1)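 Cell growth inhibition with values in µM, reported as mean ± standard deviation from at least two separate experiments, each run in triplicate.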

SK-BR-3 = test: Antiproliferative activity against human SKBR3 cells; type: functional, cell-based; outline: as §1
Heat shock protein HSP90 [2] = molecular target: T1, Heat shock protein HSP90 (Homo sapiens, UniProt P07900+P08238); test: Inhibition of Hsp90 (unknown origin); type: protein assay
SKBr3 (Homo sapiens) = test: Antiproliferative activity against human SKBr3 cells
MCF7 [3] = test: Effect on Hsp90 level in human MCF7 cells after 24 hrs by Western blot analysis; type: functional, cell-based
Heat shock protein HSP90 [4] = molecular target: T1, Heat shock protein HSP90; test: Inhibition of Hsp90 in human MCF7 cells assessed as Her2 degradation after 24 hrs by Western blot analysis; type: cell-based
Outline: (§2)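 MCF-7 cells treated across a range of concentrations (in µM). Cell lysates were analysed by western blot for the Hsp90-dependent client proteins Her2, Raf and Akt. Geldanamycin (500 nM) served as positive control and DMSO as negative control.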

Heat shock protein HSP90 [5] = molecular target: T1, Heat shock protein HSP90; test: Inhibition of Hsp90 in human MCF7 cells assessed as Raf degradation after 24 hrs by Western blot analysis; type: cell-based; outline: as §2
Heat shock protein HSP90 [6] = molecular target: T1, Heat shock protein HSP90; test: Inhibition of Hsp90 in human MCF7 cells assessed as Akt degradation after 24 hrs by Western blot analysis; type: cell-based; outline: as §2

Compound	IC50 (MCF7 [1]) [nM]	IC50 (SK-BR-3) [nM]	IC50 (SKBr3 (Homo sapiens)) [µM]	further results
CC(=O)Oc1ccc(C(=O)Nc2cc3ccc(OC4CCN(C)CC4)c(C)c3oc2=O)cc1	1620	1670		
COc1ccc(C(=O)Nc2cc3ccc(OC4CCN(C)CC4)c(C)c3oc2=O)cc1-c1cccc(O)c1	380	310		IC50 (Heat shock protein HSP90 [2]): 0.31 µM
CC(=O)Oc1ccc(C(=O)Nc2cc3ccc(OC4CCN(C)CC4)c(C)c3oc2=O)cc1Cl	1610	3500		
Cc1ccc(NC(=O)Nc2cc3ccc(OC4CCN(C)CC4)c(C)c3oc2=O)cc1C			0.31	
Cc1c(OCCC2CCCCN2)ccc2cc(NC(=O)Nc3ccc(Cl)cc3)c(=O)oc12 (centres undefined)			0.21	
COc1ccc(C(=O)Nc2cc3ccc(OC4CCN(C)CC4)c(C)c3oc2=O)cc1-c1cccc(OC(C)=O)c1	360	290		
CC(C)=CCc1cc(C(=O)Nc2cc3ccc(OC4CCN(C)CC4)c(C)c3oc2=O)ccc1OCCCN(C)C	460	250		Activity (MCF7 [3]): inactive; inhibition (Heat shock protein HSP90 [4]): Dose-dependent effect; inhibition (Heat shock protein HSP90 [5]): Dose-dependent effect; inhibition (Heat shock protein HSP90 [6]): Dose-dependent effect
CC(C)=CCc1cc(C(=O)Nc2cc3ccc(OC4CCN(C)CC4)c(C)c3oc2=O)ccc1OC1CCN(C)CC1	470	210		
COc1ccc(C(=O)Nc2cc3ccc(O[C@@H]4OC(C)(C)[C@H](OC)[C@@H](O)[C@H]4O)c(C)c3oc2=O)cc1-c1cccc(O)c1			2.9	
CC(C)=CCc1cccc(C(=O)Nc2cc3ccc(OC4CCN(C)CC4)c(C)c3oc2=O)c1	2100	1680		
Cc1c(OC2CCN(C)CC2)ccc2cc(NC(=O)Nc3ccc(Cl)cc3)c(=O)oc12			0.17	
Cc1c(OC2CCN(C)CC2)ccc2cc(NC(=O)c3ccccc3)c(=O)oc12	11700	11500		
COc1cccc(-c2cc(C(=O)Nc3cc4ccc(OC5CCN(C)CC5)c(C)c4oc3=O)ccc2O)c1	810	860		
Cc1c(OC2CCN(C)CC2)ccc2cc(NC(=O)c3ccc4c(c3)CCC(C)(C)O4)c(=O)oc12	5010	3460		
COc1ccc(C(=O)Nc2cc3ccc(OC4CCN(C)CC4)c(C)c3oc2=O)cc1CC=C(C)C	1580	1410		
CC(C)=CCc1cc(C(=O)Nc2cc3ccc(OC4CCN(C)CC4)c(C)c3oc2=O)ccc1OCCN(C)C	720	330		
C=CCc1cc(C(=O)Nc2cc3ccc(OC4CCN(C)CC4)c(C)c3oc2=O)ccc1O	2170	2430		
CCCCOc1ccc(C(=O)Nc2cc3ccc(OC4CCN(C)CC4)c(C)c3oc2=O)cc1CC=C(C)C	1440	1400		
CO[C@@H]1[C@@H](O)[C@@H](O)[C@H](Oc2ccc3cc(NC(=O)c4ccc(O)c(CC=C(C)C)c4)c(=O)oc3c2C)OC1(C)C			10.9	
Cc1c(OC2CCN(C)CC2)ccc2cc(NC(=O)c3ccc(O)cc3)c(=O)oc12	1430	840		
C#CCOc1ccc(C(=O)Nc2cc3ccc(OC4CCN(C)CC4)c(C)c3oc2=O)cc1CC=C(C)C	1120	1400		
C=CCc1cc(C(=O)Nc2cc3ccc(OC4CCN(C)CC4)c(C)c3oc2=O)ccc1OC(C)=O	2000	2260		
Cc1c(OC2CCN(C)CC2)ccc2cc(NC(=O)c3ccc(O)c(Cl)c3)c(=O)oc12	1480	2300		
COc1cccc(-c2cc(C(=O)Nc3cc4ccc(O[C@@H]5OC(C)(C)[C@H](OC)[C@@H](O)[C@H]5O)c(OC)c4oc3=O)ccc2OC)c1			13.9	
Cc1ccc(NC(=O)Nc2cc3ccc(OC4CCN(C)CC4)c(C)c3oc2=O)cc1			0.27	
COc1cccc(-c2cc(C(=O)Nc3cc4ccc(O[C@@H]5OC(C)(C)[C@H](OC)[C@@H](O)[C@H]5O)c(C)c4oc3=O)ccc2OC)c1			7.5	
Cc1c(OC2CCN(C)CC2)ccc2cc(NC(=O)c3ccc(O)c(CCC(C)C)c3)c(=O)oc12	1250	600		
COc1cccc(-c2cc(C(=O)Nc3cc4ccc(OC5CCN(C)CC5)c(C)c4oc3=O)ccc2OC)c1			1.34	
COc1cccc(-c2cc(C(=O)Nc3cc4ccc(OC5CCN(C)CC5)c(C)c4oc3=O)ccc2OC(C)=O)c1	910	920		
